# Test results reported in ChEMBL document CHEMBL1129034, “Novel N6-(substituted-phenylcarbamoyl)adenosine-5'-uronamides as potent agonists for A3 adenosine receptors” (J Med Chem, 1996).
# Key:
# [1] = molecular target: T1, Adenosine receptor A1 (Rattus norvegicus, UniProt P25099); test: Displacement of [3H]CHA from Adenosine A1 receptor in rat brain homogenates; assay type: tissue-based
# T1 sequence (P25099 whole entry): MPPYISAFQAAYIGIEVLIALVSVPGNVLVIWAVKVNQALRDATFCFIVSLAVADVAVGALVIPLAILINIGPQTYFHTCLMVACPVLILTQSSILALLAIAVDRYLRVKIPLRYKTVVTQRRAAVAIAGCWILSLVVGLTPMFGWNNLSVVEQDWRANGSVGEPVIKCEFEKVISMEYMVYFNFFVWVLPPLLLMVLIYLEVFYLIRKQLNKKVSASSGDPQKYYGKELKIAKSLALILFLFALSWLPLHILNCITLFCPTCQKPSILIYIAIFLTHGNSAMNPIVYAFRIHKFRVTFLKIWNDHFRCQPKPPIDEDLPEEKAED
# [2] = molecular target: Adenosine receptor A2a (Rattus norvegicus, UniProt P30543); test: Displacement of [3H]-CGS- 21680 from Adenosine A2A receptor in rat striatal homogenates
# Method in brief: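 Rat striatal homogenates labelled with [3H]CGS 21680 for A2A; IC50 by probit analysis over at least six concentrations, Ki via Cheng-Prusoff using Kd 18.5 nM; n = 3-4, Ki ± SEM in nM.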
# [3] = molecular target: T2, Adenosine receptor A3 (Rattus norvegicus, UniProt P28647); test: Displacement of [125I]AB-MECA from cloned rat Adenosine A3 receptor in stably transfected CHO cells; assay type: cell-based
# T2 sequence (P28647 whole entry): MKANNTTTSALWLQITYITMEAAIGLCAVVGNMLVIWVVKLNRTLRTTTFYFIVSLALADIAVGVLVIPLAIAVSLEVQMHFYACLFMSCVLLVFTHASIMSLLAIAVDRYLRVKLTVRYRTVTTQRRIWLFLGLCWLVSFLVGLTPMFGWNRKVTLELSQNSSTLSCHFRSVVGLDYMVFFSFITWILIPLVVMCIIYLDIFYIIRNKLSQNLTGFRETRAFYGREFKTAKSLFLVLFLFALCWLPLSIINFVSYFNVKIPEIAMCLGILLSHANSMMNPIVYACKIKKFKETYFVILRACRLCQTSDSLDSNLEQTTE
# Method in brief: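 Membranes from CHO cells stably expressing rat A3 receptor, labelled with [125I]AB-MECA; IC50 by probit analysis from at least six concentrations, converted to Ki by Cheng-Prusoff with Kd 1.48 nM; n = 3, Ki ± SEM in nM.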
# [4] = molecular target: Adenosine receptors; A1 & A3 (Rattus norvegicus) (UniProt P25099+P28647); test: Selectivity, ratio between A1 receptor binding affinity / A3 receptor binding affinity; assay type: protein assay
# [5] = molecular target: Adenosine receptor A2a and A3 (Rattus norvegicus) (UniProt P30543+P28647); test: Selectivity, ratio between A2A receptor binding affinity / A3 receptor binding affinity; assay type: protein assay
# Chain of Adenosine receptor A2a and A3 (Rattus norvegicus) (P30543 whole entry, looked up, one chain of several): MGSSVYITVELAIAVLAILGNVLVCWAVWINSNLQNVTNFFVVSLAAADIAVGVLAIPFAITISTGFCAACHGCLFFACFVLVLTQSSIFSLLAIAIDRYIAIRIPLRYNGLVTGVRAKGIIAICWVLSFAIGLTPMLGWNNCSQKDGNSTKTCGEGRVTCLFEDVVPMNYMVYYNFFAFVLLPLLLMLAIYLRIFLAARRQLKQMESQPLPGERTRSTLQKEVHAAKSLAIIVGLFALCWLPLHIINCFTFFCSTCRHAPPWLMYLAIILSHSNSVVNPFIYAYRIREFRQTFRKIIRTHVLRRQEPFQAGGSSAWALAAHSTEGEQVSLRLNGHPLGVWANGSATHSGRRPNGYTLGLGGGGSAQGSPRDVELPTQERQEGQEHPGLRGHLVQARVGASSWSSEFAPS
# Chain of Adenosine receptor A2a (P30543 whole entry): as the sequence (P30543 whole entry, looked up, one chain of several) above
SMILES,Ki [1] [nM],Ki [2] [nM],Ki [3] [nM],Selectivity [4],Selectivity [5]
CCNC(=O)[C@H]1O[C@@H](n2cnc3c(NC(=O)Nc4cccc(F)c4)ncnc32)[C@H](O)[C@@H]1O,103,611,39,2.6,16
CCNC(=O)[C@H]1O[C@@H](n2cnc3c(NC(=O)Nc4ccccc4C(F)(F)F)ncnc32)[C@H](O)[C@@H]1O,384,10000,54,7.4,190
CCNC(=O)[C@H]1OC(n2cnc3c(NC(=O)Nc4cccc(C(F)(F)F)c4)ncnc32)[C@H](O)[C@@H]1O (some centres undefined),700,2300,77,9.1,30
CCCCCCCCNC(=O)Nc1ncnc2c1ncn2[C@@H]1O[C@H](C(=O)NCC)[C@@H](O)[C@H]1O,448,3070,326,1.4,9.4
CNC(=O)[C@H]1O[C@@H](n2cnc3c(NC(=O)Nc4ccc(OC)cc4)ncnc32)[C@H](O)[C@@H]1O,491,8750,56,8.8,160
CCNC(=O)[C@H]1O[C@@H](n2cnc3c(NC(=O)Nc4cccc(Br)c4)ncnc32)[C@H](O)[C@@H]1O,252,286,275,0.9,1
CNC(=O)[C@H]1O[C@@H](n2cnc3c(NC(=O)Nc4cccc(Cl)c4)ncnc32)[C@H](O)[C@@H]1O,550,6700,115,4.8,58
CCNC(=O)[C@H]1O[C@@H](n2cnc3c(NC(=O)Nc4ccccc4I)ncnc32)[C@H](O)[C@@H]1O,179,440,32,5.6,14
CCNC(=O)[C@H]1O[C@@H](n2cnc3c(NC(=O)Nc4ccc(C)cc4)ncnc32)[C@H](O)[C@@H]1O,124,351,32.3,3.8,11
CCNC(=O)[C@H]1OC(n2cnc3c(NC(=O)Nc4ccc(C(F)(F)F)cc4)ncnc32)[C@H](O)[C@@H]1O (some centres undefined),739,4830,150,4.9,32
CCNC(=O)[C@H]1O[C@@H](n2cnc3c(NC(=O)Nc4ccccc4Cl)ncnc32)[C@H](O)[C@@H]1O,111,1340,7.4,15,180
CCNC(=O)[C@H]1O[C@@H](n2cnc3c(NC(=O)Nc4cccc(I)c4)ncnc32)[C@H](O)[C@@H]1O,,3940,30,0.5,130
CCNC(=O)[C@H]1O[C@@H](n2cnc3c(NC(=O)Nc4cccc(OC)c4)ncnc32)[C@H](O)[C@@H]1O,113,3860,42,2.7,92
CCNC(=O)[C@H]1O[C@@H](n2cnc3c(NC(=O)NC(C)(C)C)ncnc32)[C@H](O)[C@@H]1O,1440,3670,1930,0.75,1.9
CCNC(=O)[C@H]1O[C@@H](n2cnc3c(NC(=O)Nc4ccccc4)ncnc32)[C@H](O)[C@@H]1O,110,5360,39,2.8,140

# Continued by falling Ki [1], values first:
Ki [1] [nM],Ki [2] [nM],Ki [3] [nM],Selectivity [4],Selectivity [5],SMILES
85,1380,19,4.4,72,CCNC(=O)[C@H]1O[C@@H](n2cnc3c(NC(=O)Nc4ccc(F)cc4)ncnc32)[C@H](O)[C@@H]1O
77,528,34,2.2,15,CCNC(=O)[C@H]1O[C@@H](n2cnc3c(NC(=O)Nc4ccccc4F)ncnc32)[C@H](O)[C@@H]1O
73,1160,30,2.4,38,CCNC(=O)[C@H]1O[C@@H](n2cnc3c(NC(=O)Nc4ccccc4OC)ncnc32)[C@H](O)[C@@H]1O
72,1490,114,0.6,13,CCNC(=O)[C@H]1O[C@@H](n2cnc3c(NC(=O)Nc4ccc(Cl)cc4)ncnc32)[C@H](O)[C@@H]1O
64,561,101,0.6,5.6,CCNC(=O)[C@H]1O[C@@H](n2cnc3c(NC(=O)Nc4ccc(I)cc4)ncnc32)[C@H](O)[C@@H]1O
45,420,4.4,10,96,CCNC(=O)[C@H]1O[C@@H](n2cnc3c(NC(=O)Nc4cccc(Cl)c4)ncnc32)[C@H](O)[C@@H]1O
33,3360,6.6,4.9,510,CCNC(=O)[C@H]1O[C@@H](n2cnc3c(NC(=O)Nc4ccc(OC)cc4)ncnc32)[C@H](O)[C@@H]1O
